ChEMBL document CHEMBL3045045, “Antifungal activity of CHE-23C, a dimeric sesquiterpene from Chloranthus henryi” (2009)
Values after ≈ are worked out from the molar mass of the structure shown.

Legend:
Format in all cases: functional
Phytophthora infestans [1] = test: Antifungal activity against Phytophthora infestans infected compound pre-treated tomato plant seedlings assessed as tomato late blight disease control efficacy at 2 ug/mL measured after 2 days under greenhouse conditions
Procedure, shortened: (§1)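 Tomato seedlings at second-leaf stage sprayed to runoff with compound in 1% Tween 20 (water/DMSO 99:1), left 24 h, then sprayed with P. infestans zoospore suspension (5 × 10^4 sporangia/mL). Held 1 day at 20 C, 100% RH, then 2 days in growth chamber. Three replicates, randomized blocks; % control from infected area versus Tween 20/1% DMSO controls.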

Phytophthora infestans [2] = test: Antifungal activity against Phytophthora infestans infected compound pre-treated tomato plant seedlings assessed as tomato late blight disease control efficacy at 10 ug/mL measured after 2 days under greenhouse conditions; procedure, shortened: as §1
Pyricularia grisea [3] = test: Antifungal activity against Magnaporthe grisea after 48 to 72 hr by agar dilution method
Procedure, shortened: (§2)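 Agar dilution: DMSO stock added to molten medium (potato dextrose agar, or V-8 juice agar) at 0.25–128 μg/mL, 2-fold series. Inoculum was 5 mm mycelial disks from actively growing colony margins pre-grown 3–7 days at 20–25 C. Plates incubated 20–25 C for 24–72 h. MIC = lowest concentration giving complete growth inhibition versus compound-free plate; three repeats.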

Alternaria kikuchiana = test: Antifungal activity against Alternaria kikuchiana after 48 to 72 hr by agar dilution method
Procedure, shortened: (§3)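 Agar dilution MIC on field-isolate phytopathogens. Compound in DMSO added to molten potato dextrose agar at 0.25-128 μg/mL (2-fold serial dilution). Inocula were 5 mm mycelial disks cut from actively growing colony margins after 3-7 days at 20-25 C. Plates were incubated at 20-25 C for 24-72 h. MIC is the lowest concentration giving complete growth inhibition versus a no-compound control. Run three times.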

Pyricularia grisea [4] = test: Antifungal activity against Magnaporthe grisea infected compound pre-treated rice plant seedlings assessed as rice blast disease control efficacy at 100 ug/mL under greenhouse conditions
Procedure, shortened: (§4)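 Rice seedlings at third-leaf stage sprayed to runoff with compound in 1% Tween 20 (water/DMSO 99:1), left 24 h, then sprayed with M. grisea spores (5 × 10^5 spores/mL). Greenhouse; randomized complete block, three replicates; % control = 100×[(A−B)/A] from infected leaf area versus Tween 20/1% DMSO controls.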

Botrytis cinerea [5] = test: Antifungal activity against Botryotinia fuckeliana infected in compound pre-treated tomato plant seedlings assessed as tomato gray mold disease control efficacy at 11 ug/mL measured 3 days post fungus inoculation under greenhouse conditions
Procedure, shortened: (§5)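 Tomato seedlings were sprayed to runoff with compound in 1% Tween 20 containing 1% DMSO; controls got Tween 20 with 1% DMSO. After 24 h, second-leaf-stage plants were sprayed with B. cinerea spores (10^6/mL) and kept dark at 20 C, 100% RH. Infected leaf area was scored 3 days post-inoculation. Three replicates in randomized complete blocks; % control = 100 × (A−B)/A against the Tween-only control.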

Pyricularia grisea [6] = test: Antifungal activity against Magnaporthe grisea infected compound pre-treated rice plant seedlings assessed as rice blast disease control efficacy at 11 ug/mL under greenhouse conditions; procedure, shortened: as §4
Blumeria hordei [7] = test: Antifungal activity against Blumeria graminis f. sp. hordei infected compound pre-treated barley plant seedlings assessed as barley powdery mildew disease control efficacy at 11 ug/mL under greenhouse conditions
Procedure, shortened: (§6)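 Greenhouse protective assay. Seedlings were sprayed to runoff with compound in 1% Tween 20 containing 1% DMSO; controls got Tween 20 with 1% DMSO. Plants stood 24 h before pathogen inoculation. Infected leaf area was scored. Three replicates in randomized complete blocks; % control = 100 × (A−B)/A against the Tween-only control; means compared by LSD at P = 0.05.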

Pyricularia grisea [8] = test: Antifungal activity against Magnaporthe grisea infected compound pre-treated rice plant seedlings assessed as rice blast disease control efficacy at 33 ug/mL under greenhouse conditions; procedure, shortened: as §4
Blumeria hordei [9] = test: Antifungal activity against Blumeria graminis f. sp. hordei infected compound pre-treated barley plant seedlings assessed as barley powdery mildew disease control efficacy at 33 ug/mL under greenhouse conditions; procedure, shortened: as §6
Colletotrichum lagenaria = test: Antifungal activity against Colletotrichum lagenaria after 48 to 72 hr by agar dilution method; procedure, shortened: as §3
Corticium [10] = test: Antifungal activity against Corticium sasaki infected compound pre-treated rice plant seedlings through soil application of fungus assessed as rice sheath blight disease control efficacy at 33 ug/mL under greenhouse conditions
Procedure, shortened: (§7)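 Rice seedlings were sprayed to runoff with compound in 1% Tween 20 containing 1% DMSO; controls got Tween 20 with 1% DMSO. After 24 h, fourth-leaf-stage plants were inoculated by adding 7-day-old C. sasaki cultures to the soil. Infected sheath area was scored. Three replicates in randomized complete blocks; % control = 100 × (A−B)/A against the Tween-only control.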

Corticium [11] = test: Antifungal activity against Corticium sasaki infected compound pre-treated rice plant seedlings through soil application of fungus assessed as rice sheath blight disease control efficacy at 100 ug/mL under greenhouse conditions; procedure, shortened: as §7
Puccinia recondita [12] = test: Antifungal activity against Puccinia recondita infected compound pre-treated wheat plant seedlings assessed as wheat leaf rust disease control efficacy at 33 ug/mL under greenhouse conditions; procedure, shortened: as §6
Clavispora lusitaniae = test: Antifungal activity against Clavispora lusitaniae ATCC 6258 after 48 to 72 hr by agar dilution method
Fusarium oxysporum = test: Antifungal activity against Fusarium oxysporum after 48 to 72 hr by agar dilution method; procedure, shortened: as §3
Corticium [13] = test: Antifungal activity against Corticium sasaki infected compound pre-treated rice plant seedlings through soil application of fungus assessed as rice sheath blight disease control efficacy at 11 ug/mL under greenhouse conditions; procedure, shortened: as §7
Rhizoctonia solani = test: Antifungal activity against Rhizoctonia solani after 48 to 72 hr by agar dilution method; procedure, shortened: as §3
Phytophthora infestans [14] = test: Antifungal activity against Phytophthora infestans after 48 to 72 hr by agar dilution method; procedure, shortened: as §2
Botrytis cinerea [15] = test: Antifungal activity against Botryotinia fuckeliana infected in compound pre-treated tomato plant seedlings assessed as tomato gray mold disease control efficacy at 100 ug/mL measured 3 days post fungus inoculation under greenhouse conditions; procedure, shortened: as §5
Puccinia recondita [16] = test: Antifungal activity against Puccinia recondita infected compound pre-treated wheat plant seedlings assessed as wheat leaf rust disease control efficacy at 11 ug/mL under greenhouse conditions; procedure, shortened: as §6
Phytophthora infestans [17] = test: Antifungal activity against Phytophthora infestans infected compound pre-treated tomato plant seedlings assessed as tomato late blight disease control efficacy at 100 ug/mL measured after 2 days under greenhouse conditions; procedure, shortened: as §1
Botrytis cinerea [18] = test: Antifungal activity against Botryotinia fuckeliana after 48 to 72 hr by agar dilution method; procedure, shortened: as §3
Phytophthora infestans [19] = test: Antifungal activity against Phytophthora infestans infected compound pre-treated tomato plant seedlings assessed as tomato late blight disease control efficacy at 11 ug/mL measured after 2 days under greenhouse conditions; procedure, shortened: as §1
Cryptococcus neoformans = test: Antifungal activity against Cryptococcus neoformans ATCC 36556 after 48 to 72 hr […]
Blumeria hordei [20] = test: Antifungal activity against Blumeria graminis f. sp. hordei infected compound pre-treated barley plant seedlings assessed as barley powdery mildew disease control efficacy at 100 ug/mL under greenhouse conditions
Procedure, shortened: (§8)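 Barley or wheat seedlings sprayed to runoff with compound in 1% Tween 20 containing water/DMSO (99:1); controls got Tween 20 with 1% DMSO; left 24 h before inoculation; greenhouse. Pots in randomized complete block, three replicates; infected leaf area averaged and converted to % control = 100×[(A−B)/A] versus Tween-only plants.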

Candida tropicalis = test: Antifungal activity against Candida tropicalis ATCC 13803 after 48 to 72 hr by agar dilution method
Phytophthora infestans [21] = test: Antifungal activity against Phytophthora infestans infected compound pre-treated tomato plant seedlings assessed as tomato late blight disease control efficacy at 33 ug/mL measured after 2 days under greenhouse conditions; procedure, shortened: as §1
Puccinia recondita [22] = test: Antifungal activity against Puccinia recondita infected compound pre-treated wheat plant seedlings assessed as wheat leaf rust disease control efficacy at 100 ug/mL under greenhouse conditions; procedure, shortened: as §6
Candida albicans [23] = test: Antifungal activity against Candida albicans ATCC 10231 after 48 to 72 hr by agar dilution method
Pichia kudriavzevii = test: Antifungal activity against Pichia kudriavzevii ATCC 42720 after 48 to 72 hr by agar dilution method
Botrytis cinerea [24] = test: Antifungal activity against Botryotinia fuckeliana infected in compound pre-treated tomato plant seedlings assessed as tomato gray mold disease control efficacy at 33 ug/mL measured 3 days post fungus inoculation under greenhouse conditions; procedure, shortened: as §5
Candida albicans [25] = test: Antifungal activity against Candida albicans isolate A207 after 48 to 72 hr by agar dilution method
Globisporangium ultimum = test: Antifungal activity against Pythium ultimum after 48 to 72 hr by agar dilution method; procedure, shortened: as §3
Puccinia recondita [26] = test: Antifungal activity against Puccinia recondita infected compound pre-treated wheat plant seedlings assessed as wheat leaf rust disease control efficacy at 20 ug/mL under greenhouse conditions; procedure, shortened: as §8
Puccinia recondita [27] = test: Antifungal activity against Puccinia recondita infected compound pre-treated wheat plant seedlings assessed as wheat leaf rust disease control efficacy at 50 ug/mL under greenhouse conditions; procedure, shortened: as §8
Botrytis cinerea [28] = test: Antifungal activity against Botryotinia fuckeliana infected in compound pre-treated tomato plant seedlings assessed as tomato gray mold disease control efficacy at 50 ug/mL measured 3 days post fungus inoculation under greenhouse conditions
Botrytis cinerea [29] = test: Antifungal activity against Botryotinia fuckeliana infected in compound pre-treated tomato plant seedlings assessed as tomato gray mold disease control efficacy at 5 ug/mL measured 3 days post fungus inoculation under greenhouse conditions
Blumeria hordei [30] = test: Antifungal activity against Blumeria graminis f. sp. hordei infected compound pre-treated barley plant seedlings assessed as barley powdery mildew disease control efficacy at 1 ug/mL under greenhouse conditions; procedure, shortened: as §8
Phytophthora infestans [31] = test: Antifungal activity against Phytophthora infestans infected compound pre-treated tomato plant seedlings assessed as tomato late blight disease control efficacy at 50 ug/mL measured after 2 days under greenhouse conditions; procedure, shortened: as §1
Corticium [32] = test: Antifungal activity against Corticium sasaki infected compound pre-treated rice plant seedlings through soil application of fungus assessed as rice sheath blight disease control efficacy at 50 ug/mL under greenhouse conditions
Procedure, shortened: (§9)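 Rice seedlings at fourth-leaf stage sprayed to runoff with compound in 1% Tween 20 (water/DMSO 99:1), left 24 h, then inoculated by adding 7-day-old C. sasaki cultures to soil. Greenhouse; three replicates, randomized complete block; % control = 100×[(A−B)/A] from infected sheath area relative to Tween 20/1% DMSO-treated plants.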

Corticium [33] = test: Antifungal activity against Corticium sasaki infected compound pre-treated rice plant seedlings through soil application of fungus assessed as rice sheath blight disease control efficacy at 5 ug/mL under greenhouse conditions; procedure, shortened: as §9

COc1ccc(C(=CC(=O)N2CCOCC2)c2ccc(Cl)cc2)cc1OC [DIMETHOMORPH]
Efficacy (Phytophthora infestans [1]): 64% | Efficacy (Phytophthora infestans [2]): 100%

C/C=C(\C)C(=O)OC[C@]1(O)[C@H]2C[C@H]2[C@]2(C)[C@@H]3CC4=C5[C@H](/C(=C(/C)C(=O)OC)C(=O)[C@H](O)[C@@]5(C)[C@@H]5C[C@H]45)[C@@]34OC(=O)C(COC(C)=O)=C4C[C@@H]12
MIC (Pyricularia grisea [3]): 4 µg/mL (≈ 5.91 µM) | MIC (Alternaria kikuchiana): 8 µg/mL (≈ 11.8 µM) | Efficacy (Pyricularia grisea [4]): 72% | Efficacy (Botrytis cinerea [5]): 7.2% | Efficacy (Pyricularia grisea [6]): 67% | Efficacy (Blumeria hordei [7]): 0% | Efficacy (Pyricularia grisea [8]): 50% | Efficacy (Blumeria hordei [9]): 0% | MIC (Colletotrichum lagenaria): 8 µg/mL (≈ 11.8 µM) | Efficacy (Corticium [10]): 50% | Efficacy (Corticium [11]): 69% | Efficacy (Puccinia recondita [12]): 87% | MIC (Clavispora lusitaniae): 128 µg/mL (≈ 189 µM) | MIC (Fusarium oxysporum): 16 µg/mL (≈ 23.6 µM) | Efficacy (Corticium [13]): 50% | MIC (Rhizoctonia solani): 16 µg/mL (≈ 23.6 µM) | MIC (Phytophthora infestans [14]): 32 µg/mL (≈ 47.3 µM) | Efficacy (Botrytis cinerea [15]): 36% | Efficacy (Puccinia recondita [16]): 80% | Efficacy (Phytophthora infestans [17]): 93% | MIC (Botrytis cinerea [18]): 8 µg/mL (≈ 11.8 µM) | Efficacy (Phytophthora infestans [19]): 29% | MIC (Cryptococcus neoformans): 16 µg/mL (≈ 23.6 µM) | Efficacy (Blumeria hordei [20]): 17% | MIC (Candida tropicalis): > 128 µg/mL | Efficacy (Phytophthora infestans [21]): 91% | Efficacy (Puccinia recondita [22]): 100% | MIC (Candida albicans [23]): 64 µg/mL (≈ 94.6 µM) | MIC (Pichia kudriavzevii): 128 µg/mL (≈ 189 µM) | Efficacy (Botrytis cinerea [24]): 14% | MIC (Candida albicans [25]): 8 µg/mL (≈ 11.8 µM) | MIC (Globisporangium ultimum): 1 µg/mL (≈ 1.48 µM)

CC1=C(C(=O)Nc2ccccc2)SCCO1 [CARBOXIN]
Efficacy (Puccinia recondita [26]): 43% | Efficacy (Puccinia recondita [27]): 100%

N#Cc1c[nH]cc1-c1cccc2c1OC(F)(F)O2 [FLUDIOXONIL]
Efficacy (Botrytis cinerea [28]): 100% | Efficacy (Botrytis cinerea [29]): 82%

CCCCNC(=O)n1c(NC(=O)OC)nc2ccccc21 [BENOMYL]
Efficacy (Blumeria hordei [30]): 90% | Efficacy (Blumeria hordei [20]): 100%

N#Cc1c(Cl)c(Cl)c(Cl)c(C#N)c1Cl [CHLOROTHALONIL]
Efficacy (Phytophthora infestans [31]): 94% | Efficacy (Phytophthora infestans [17]): 100%

OCC1=C[C@H](N[C@H]2C[C@H](CO)[C@@H](O[C@@H]3O[C@H](CO)[C@@H](O)[C@H](O)[C@H]3O)[C@H](O)[C@H]2O)[C@H](O)[C@@H](O)[C@@H]1O [VALIDAMYCIN]
Efficacy (Corticium [32]): 100% | Efficacy (Corticium [33]): 75%
